APJ agonist = agonists of human apelin receptor APJ, primary screen, CHO-K1 cells, PathHunter beta-arrestin, luminescence; P35414; 0% DMSO wells, 100% apelin; activation, % at 20 µM; 330,000 tested, 0.11% active; AID 2520, 2010;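 active = activation more than six SD over the plate average, tested at 20 µM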;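 note: 0% = DMSO alone and 100% = apelin-13 at 10 nM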
Target sequence (P35414 whole entry, looked up): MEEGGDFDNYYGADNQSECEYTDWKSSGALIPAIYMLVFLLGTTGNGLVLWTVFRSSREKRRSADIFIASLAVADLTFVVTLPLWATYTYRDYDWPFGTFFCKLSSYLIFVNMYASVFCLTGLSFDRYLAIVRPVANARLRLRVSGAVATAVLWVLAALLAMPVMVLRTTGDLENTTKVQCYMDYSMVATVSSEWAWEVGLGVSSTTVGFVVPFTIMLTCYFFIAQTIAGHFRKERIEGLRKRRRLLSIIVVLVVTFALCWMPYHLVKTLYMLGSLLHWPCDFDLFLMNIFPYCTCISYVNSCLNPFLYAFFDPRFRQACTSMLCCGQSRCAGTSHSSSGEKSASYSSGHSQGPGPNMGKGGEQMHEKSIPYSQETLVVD
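Incubation: overnight seeding, 90 min compound at 25 °C, 1 h detection; test system: PathHunter CHO-K1 APJ (AGTRL-1) beta-arrestin reporter cells; amount: 1000 cells/well; doses: one dose, 20 µM compound, 1% DMSO; measured by: beta-gal luminescence; measure: agonist-driven arrestin binding to APJ; benchmarks: negative DMSO alone, positive Apelin-13 at 10 nM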
APJ antagonist = antagonists of human apelin receptor APJ, primary screen, CHO-K1 cells, beta-arrestin complementation, luminescence; 330,000 tested, 0.32% active; inhibition, % at 20 µM; P35414; AID 2521, 2010;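 active = inhibition above about 40% at 20 µM, limit read from the data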;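 note: cells challenged with 10 nM apelin-13 agonist together with compound; plate controls were apelin-13 plus DMSO wells for no effect and DMSO wells lacking apelin-13 for full effect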
CXCR6 inh = CXCR6 receptor inhibitors, primary screen, cell-based, beta-arrestin, luminescence, CHO-K1 PathHunter, 1536-well; inhibition, % at 20 µM; 360,000 tested, 0.36% active; C-X-C chemokine receptor type 6 (Homo sapiens), O00574; in the data active = inhibition above about 34%, passing the limit was not always enough;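 note: antagonist mode with CXCL16 agonist at 10 nM final; 0% = 10 nM CXCL16 with DMSO and 100% = unstimulated wells without agonist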
CCR6 antagonist = CCR6 receptor antagonists, primary screen, cell-based, CHO-K1, luminescence, beta-arrestin, uHTS; C-C chemokine receptor type 6 (Homo sapiens), P51684; CHO-K1 CCR6 PathHunter beta-arrestin, CCL20-stimulated; inhibition, % at 20 µM; 340,000 tested, 0.49% active;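 active = compounds whose inhibition of the agonist-driven luminescence signal at 20 µM reaches about 50%, limit read from the data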;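 note: cells stimulated with CCL20 at 14 nM final; plate controls were DMSO with CCL20 for no effect and DMSO without agonist for full effect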
EBI2 antag = EBI2 receptor antagonists, beta-arrestin recruitment, primary screen, cell-based, luminescence, 7a,25-OHC stimulation, uHTS | G-protein coupled receptor 183 (Homo sapiens), P32249 | 7a,25-OHC stimulated | inhibition, % at 5 µM | 360,000 tested, 0.81% active; in the data active = inhibition above about 38%;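 note: enzyme fragment complementation signal reports receptor beta-arrestin coupling in cells; 0% = agonist plus DMSO wells and 100% = wells without agonist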
EBI2 antag conf = EBI2 antagonist hit retest, beta-arrestin, confirmation, cell-based, single concentration, luminescence, 7a,25-OHC stimulation | shares compounds with EBI2 antag | 7a,25-OHC antagonism | inhibition, % at 5 µM | 2,400 tested, 29% active | AID 651997, 2013;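 active = inhibition of at least 50%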
EBI2 agonist = EBI2 agonist activity of antagonist hits, confirmation, counter-screen for EBI2 antagonist project, cell-based, single concentration, agonist mode, luminescence; shares compounds with EBI2 antag; EBI2-expressing cells, 60 min; 0% vehicle, 100% 7α,25-dihydroxycholesterol control; activation, % at 5 µM; 2,400 tested, under 10 active;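 active = activation of at least 50%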
bGal counter = E. coli beta-galactosidase enzyme inhibition, confirmation, counter-screen for EBI2 antagonist project, biochemical, luminescence, single concentration | shares compounds with EBI2 antag | purified beta-galactosidase, luminescent Galacton Star, 15 min | inhibition, % at 5 µM | 2,400 tested, 1% active;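 active = replicate-average signal at least 3 plate SD below neutral wells, shown as high inhibition, flagging enzyme-inhibiting false positives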;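 note: 0% = DMSO wells with enzyme and 100% = wells lacking enzyme; higher means stronger loss of beta-gal luminescence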
* hit, by the source's call; . = no result shown. Only some compounds are listed: those with a hit (about 1.5% of all), similar ones and a draw of the others.

SMILES | APJ agonist | APJ antagonist | CXCR6 inh | CCR6 antagonist | EBI2 antag | EBI2 antag conf | EBI2 agonist | bGal counter
O=C1c2cccc3c([N+](=O)[O-])ccc(c23)C(=O)N1CCc1ccccn1 | 1 | -68 | -10 | -8 | 75* | 41 | 0 | 8
CC(C)(C)c1nnc(N/N=C/c2ccccc2)n(N)c1=O | 1 | 2 | -2 | 12 | 77* | 48 | 2 | 8
CC(C)c1ccc(N2C(=O)CC(Sc3ncn[nH]3)C2=O)cc1 (stereo unspecified) | 4 | 13 | -3 | 0 | -17 | . | . | .
CCCCn1nnnc1C(c1ccccc1)N1CCN(C/C=C/c2ccccc2)CC1 (stereo unspecified) | . | . | -3 | . | 46* | 22 | -1 | -11
COc1ccc(Br)cc1CN(C)CC(O)COc1ccc(Br)cc1 (stereo unspecified) | -1 | 12 | -7 | 10 | 91* | 59* | -1 | -12
CCOC(=O)c1cc(C#N)c(N2CCCNCC2)nc1C(F)(F)F | 0 | 7 | -1 | -4 | -8 | . | . | .
COCCNC(=S)N/N=C(\C)c1ccc(Cl)c(Cl)c1 | -4 | 11 | 1 | 15 | 2 | . | . | .
COCCN(C(=O)c1csnn1)C(C(=O)NC1CCCC1)c1ccc(C)cc1 (stereo unspecified) | -2 | 16 | 5 | 9 | 6 | . | . | .
COC(=O)c1cc(=O)n(Cc2ccc(F)cc2)c(=NCc2ccc(F)cc2)s1 | -2 | 8 | -9 | 0 | 40 | . | . | .
COc1cccc(OCCNc2cc(N3CCOCC3)ccc2[N+](=O)[O-])c1 | -3 | 13 | 12 | 13 | 44* | 33 | 0 | -3
COc1cc(C(C#N)N2N=C(c3ccccc3)CC2c2ccccc2)ccc1O (stereo unspecified) | -4 | -3 | 8 | 4 | 2 | . | . | .
COC(=O)c1ccc(N=c2sc(C(=O)OC)cc(=O)n2C)cc1 | . | . | 3 | 21 | 66* | 78* | -1 | -16
Cc1ccc(Oc2ccc(C(=O)NC3CCSC3=O)cn2)cc1 (stereo unspecified) | 0 | 2 | 1 | -21 | 49* | 29 | -1 | -12
COc1cc(F)c(C2=CC(=O)C[C@H](c3ccc(Cl)cc3)C2)cc1F | -3 | 4 | 10 | 6 | 58* | 44 | 0 | 3
COc1cccc(-c2ncc3ccccc3c2COC(=O)N(C)C)c1 | -3 | 15 | 8 | 15 | 13 | . | . | .
COc1cccc(CN(C)C(=O)Cc2c[nH]c3ccccc23)c1 | -4 | 9 | -7 | 4 | 51* | 40 | -1 | -3
CN(C)c1ccc(NC(=O)CN2CCN(S(=O)(=O)c3cc(Cl)ccc3Cl)CC2)cc1 | -3 | 9 | 5 | -3 | 64* | 41 | -1 | -12
Cc1ccc(N(CC(=O)NCCSc2nc3ccccc3s2)S(=O)(=O)c2ccccc2)c(C)c1 | -2 | -2 | 7 | 9 | 46* | 14 | 0 | 2
COc1ccccc1N1CCN(C(=O)c2cc(-c3ccc4c(c3)OCO4)on2)CC1 | -4 | -29 | -2 | -5 | 67* | 46 | 1 | 3
O=C1C=C(c2ccc(OC(F)(F)F)cc2)C[C@@H](c2ccc(Cl)cc2)C1 | -4 | 12 | -2 | 19 | 65* | 36 | -1 | -12
Cc1noc(C)c1-c1ccc(C(=O)NCc2cccnc2)c2occc12 | . | . | 0 | . | 7 | . | . | .
COc1ccc2nc(SCC(=O)N3CC(=O)Nc4ccccc43)c(C#N)cc2c1 | 2 | -7 | -2 | 9 | 57* | 35 | -1 | 6
CCc1nc2ccc(C(=O)Nc3ccc(OC)c(OC)c3)cn2c1N(CCC(C)C)CCN(C)C | . | . | 2 | . | -2 | . | . | .
CC(C)(C)c1ccc(NC(=O)c2cc(C3CCCN(C(=O)CCc4ccccc4)C3)on2)cc1 (stereo unspecified) | . | . | 5 | . | 34 | . | . | .
COCCOC(=O)c1c(NC(=O)COC(=O)Cc2cccc(OC)c2)sc(C(N)=O)c1C | -10 | 13 | 0 | 10 | 44* | 17 | -2 | -19

Assay outcomes as filed in PubChem.
